Measurements gathered from unrelated publications.
Target: Peroxisome proliferator-activated receptor alpha (PPARA, Homo sapiens, UniProt Q07869)
Residues used in one study (Q07869 1-468): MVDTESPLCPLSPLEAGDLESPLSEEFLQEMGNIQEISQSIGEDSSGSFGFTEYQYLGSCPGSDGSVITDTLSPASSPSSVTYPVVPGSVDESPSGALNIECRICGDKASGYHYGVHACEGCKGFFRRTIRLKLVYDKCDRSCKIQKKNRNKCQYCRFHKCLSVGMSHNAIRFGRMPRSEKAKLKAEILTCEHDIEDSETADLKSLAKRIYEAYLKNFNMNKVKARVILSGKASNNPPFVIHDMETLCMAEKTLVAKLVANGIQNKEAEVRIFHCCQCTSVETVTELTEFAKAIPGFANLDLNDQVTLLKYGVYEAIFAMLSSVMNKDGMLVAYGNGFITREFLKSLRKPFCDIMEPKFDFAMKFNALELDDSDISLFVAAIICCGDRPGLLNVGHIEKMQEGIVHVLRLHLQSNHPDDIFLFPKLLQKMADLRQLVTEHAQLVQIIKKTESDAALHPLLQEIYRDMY

| SMILES | read-out | action | technique | endpoint | value |
| --- | --- | --- | --- | --- | --- |
| Cc1ccc(C)c(OCCCC(C)(C)C(=O)O)c1 | reporter gene | agonist | luciferase | EC50 | 201 µM |
| CC1(C)C=Cc2c(cc3oc(-c4ccccc4)c(O)c(=O)c3c2O)O1 | ligand displacement | – | TR-FRET | Ki | 3.3 µM |
| O=C(Nc1ccc(Oc2ncccn2)cc1C(=O)O)c1ccc(Cl)cc1Cl | ligand displacement | – | TR-FRET | IC50 | 11.9 µM |
| O=C(Nc1ccc(OCCF)cc1)c1cc([N+](=O)[O-])ccc1Cl | enzyme activity in cells | inhibitor | – | IC50 | > 2 µM |
| C=CCc1ccc(O)c(-c2cc(CC=C)ccc2O)c1 | ligand displacement | – | TR-FRET | Ki | 3.38 µM |
| CCCCCC#CCC#CCC#CCC#CCCCC(=O)O | reporter gene | agonist | luciferase | EC50 | 0.99 µM |
| O=C(Nc1ccc(CCF)cc1)c1cc([N+](=O)[O-])ccc1Cl | enzyme activity in cells | inhibitor | – | IC50 | > 2 µM |
| C=CCc1ccc(O)c(-c2ccc(O)c(CC=C)c2)c1 | ligand displacement | – | TR-FRET | Ki | 4.6 µM |
| Cc1c(C)n(Cc2ccc(-c3ccccc3C(=O)O)cc2)c2ccc(C(=O)N[C@@H](C)c3ccc(C(C)(C)C)cc3)cc12 | ligand displacement | – | TR-FRET | Ki | 0.594 µM |
| CC(C)(Oc1ccc(C(=O)c2ccc(Cl)cc2)cc1)C(=O)O | reporter gene | agonist | luciferase | EC50 | 47.1 µM |
